Converted amounts (≈) assume the structure as drawn.
Experiments:
Assay type in all cases: functional
Staphylococcus aureus [1] = assay: Antimicrobial activity against Staphylococcus aureus ATCC 29213
Staphylococcus aureus [2] = assay: Antimicrobial activity against methicillin-resistant Staphylococcus aureus ATCC 33591
Staphylococcus aureus [3] = assay: Antimicrobial activity against Staphylococcus aureus
Enterococcus faecalis [4] = assay: Antimicrobial activity against vancomycin-sensitive Enterococcus faecalis ATCC 29212
Enterococcus faecalis [5] = assay: Antimicrobial activity against vancomycin-resistant Enterococcus faecalis NCTC-12201
Enterococcus faecium [6] = assay: Antimicrobial activity against vancomycin-resistant Enterococcus faecium ATCC 12202
Enterococcus faecium [7] = assay: Antimicrobial activity against vancomycin-resistant Enterococcus faecium ATCC 12202 infected in po dosed mouse
In short: (§1)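 Mice with systemic infection; dosing was oral (po line) or subcutaneous (sc line); ED50 reported in mg/kg.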

Enterococcus faecium [8] = assay: Antimicrobial activity against vancomycin-resistant Enterococcus faecium ATCC 12202 infected in sc dosed mouse; in short: as §1

Row | SMILES | MIC (Staphylococcus aureus [1]) | MIC (Staphylococcus aureus [2]) | MIC (Staphylococcus aureus [3]) | MIC (Enterococcus faecalis [4]) | MIC (Enterococcus faecalis [5]) | MIC (Enterococcus faecium [6]) | ED50 (Enterococcus faecium [7]) | ED50 (Enterococcus faecium [8])
1 | CC(=O)NC[C@H]1CN(c2ccc(N3CCN(C(N)=O)CC3)c(F)c2)C(=O)O1 | 4 µg/mL (≈ 10.5 µM) | 2 µg/mL (≈ 5.27 µM) | 2 µg/mL (≈ 5.27 µM) | 2 µg/mL (≈ 5.27 µM) | 2 µg/mL (≈ 5.27 µM) | 2 µg/mL (≈ 5.27 µM) | 13.8 mg/kg | 
2 | CC(=O)NC[C@H]1CN(c2ccc(N3CCN(C(=O)Nc4ccccn4)CC3)c(F)c2)C(=O)O1 | 2 µg/mL (≈ 4.38 µM) | 2 µg/mL (≈ 4.38 µM) | 2 µg/mL (≈ 4.38 µM) | 1 µg/mL (≈ 2.19 µM) | 1 µg/mL (≈ 2.19 µM) | 1 µg/mL (≈ 2.19 µM) |  | 
3 | CC(=O)NC[C@H]1CN(c2ccc(N3CCN(C(=O)Nc4ccon4)CC3)c(F)c2)C(=O)O1 | 4 µg/mL (≈ 8.96 µM) | 4 µg/mL (≈ 8.96 µM) | 4 µg/mL (≈ 8.96 µM) | 2 µg/mL (≈ 4.48 µM) | 2 µg/mL (≈ 4.48 µM) | 4 µg/mL (≈ 8.96 µM) |  | 
4 | CC(=O)NC[C@H]1CN(c2ccc(N3CCN(C(=O)Nc4ccccc4)CC3)c(F)c2)C(=O)O1 | 4 µg/mL (≈ 8.78 µM) | 4 µg/mL (≈ 8.78 µM) | 2 µg/mL (≈ 4.39 µM) | 2 µg/mL (≈ 4.39 µM) | 2 µg/mL (≈ 4.39 µM) | 2 µg/mL (≈ 4.39 µM) | > 10 mg/kg | 
5 | CNC(=O)N1CCN(c2ccc(N3C[C@H](CNC(C)=O)OC3=O)cc2F)CC1 | 4 µg/mL (≈ 10.2 µM) | 4 µg/mL (≈ 10.2 µM) | 4 µg/mL (≈ 10.2 µM) | 4 µg/mL (≈ 10.2 µM) | 2 µg/mL (≈ 5.08 µM) | 4 µg/mL (≈ 10.2 µM) |  | 
6 | CC(=O)NC[C@H]1CN(c2ccc(N3CCN(C(=O)NO)CC3)c(F)c2)C(=O)O1 | 4 µg/mL (≈ 10.1 µM) | 4 µg/mL (≈ 10.1 µM) | 2 µg/mL (≈ 5.06 µM) | 4 µg/mL (≈ 10.1 µM) | 2 µg/mL (≈ 5.06 µM) | 2 µg/mL (≈ 5.06 µM) |  | 
7 | CC(=O)NC[C@H]1CN(c2ccc(N3CCN(C(=O)Nc4ccc(Cl)cc4Cl)CC3)c(F)c2)C(=O)O1 | 2 µg/mL (≈ 3.81 µM) | 1 µg/mL (≈ 1.91 µM) | 2 µg/mL (≈ 3.81 µM) | 2 µg/mL (≈ 3.81 µM) | 1 µg/mL (≈ 1.91 µM) | 2 µg/mL (≈ 3.81 µM) | > 10 mg/kg | 
8 | CC(=O)NC[C@H]1CN(c2ccc(N3CCN(C(=O)Nc4cccc(F)c4)CC3)c(F)c2)C(=O)O1 | 4 µg/mL (≈ 8.45 µM) | 2 µg/mL (≈ 4.22 µM) | 2 µg/mL (≈ 4.22 µM) | 2 µg/mL (≈ 4.22 µM) | 1 µg/mL (≈ 2.11 µM) | 2 µg/mL (≈ 4.22 µM) | 18.4 mg/kg | 
9 | COc1ccccc1NC(=O)N1CCN(c2ccc(N3C[C@H](CNC(C)=O)OC3=O)cc2F)CC1 | 2 µg/mL (≈ 4.12 µM) | 2 µg/mL (≈ 4.12 µM) | 2 µg/mL (≈ 4.12 µM) | 2 µg/mL (≈ 4.12 µM) | 2 µg/mL (≈ 4.12 µM) | 2 µg/mL (≈ 4.12 µM) | 9.1 mg/kg | 
10 | COc1ccc(NC(=O)N2CCN(c3ccc(N4C[C@H](CNC(C)=O)OC4=O)cc3F)CC2)c(OC)c1 | 4 µg/mL (≈ 7.76 µM) | 4 µg/mL (≈ 7.76 µM) | 4 µg/mL (≈ 7.76 µM) | 2 µg/mL (≈ 3.88 µM) | 2 µg/mL (≈ 3.88 µM) | 4 µg/mL (≈ 7.76 µM) |  | 
11 | CC(=O)NC[C@H]1CN(c2ccc(N3CCN(C(=O)Nc4ccccc4Cl)CC3)c(F)c2)C(=O)O1 | 4 µg/mL (≈ 8.16 µM) | 2 µg/mL (≈ 4.08 µM) | 2 µg/mL (≈ 4.08 µM) | 2 µg/mL (≈ 4.08 µM) | 2 µg/mL (≈ 4.08 µM) | 2 µg/mL (≈ 4.08 µM) |  | 
12 | COc1ccc(CNC(=O)N2CCN(c3ccc(N4C[C@H](CNC(C)=O)OC4=O)cc3F)CC2)cc1 | 4 µg/mL (≈ 8.01 µM) | 2 µg/mL (≈ 4 µM) | 2 µg/mL (≈ 4 µM) | 2 µg/mL (≈ 4 µM) | 2 µg/mL (≈ 4 µM) | 2 µg/mL (≈ 4 µM) |  | 
13 | CC(=O)NC[C@H]1CN(c2ccc(N3CCN(C(=O)Nc4nccs4)CC3)c(F)c2)C(=O)O1 | 2 µg/mL (≈ 4.32 µM) | 2 µg/mL (≈ 4.32 µM) | 2 µg/mL (≈ 4.32 µM) | 1 µg/mL (≈ 2.16 µM) | 1 µg/mL (≈ 2.16 µM) | 1 µg/mL (≈ 2.16 µM) | 18.4 mg/kg | 
14 | CC(=N)NC(=O)N1CCN(c2ccc(N3C[C@H](CNC(C)=O)OC3=O)cc2F)CC1 | 4 µg/mL (≈ 9.51 µM) | 4 µg/mL (≈ 9.51 µM) | 4 µg/mL (≈ 9.51 µM) | 2 µg/mL (≈ 4.76 µM) | 2 µg/mL (≈ 4.76 µM) | 4 µg/mL (≈ 9.51 µM) |  | 
15 | CC(=O)NC[C@H]1CN(c2ccc(N3CCN(C(=O)NC4CC4)CC3)c(F)c2)C(=O)O1 | 16 µg/mL (≈ 38.1 µM) | 8 µg/mL (≈ 19.1 µM) | 8 µg/mL (≈ 19.1 µM) | 8 µg/mL (≈ 19.1 µM) | 4 µg/mL (≈ 9.54 µM) | 4 µg/mL (≈ 9.54 µM) |  | 
16 | CC(=O)NC[C@H]1CN(c2ccc(N3CCN(C(=O)NC(C)=O)CC3)c(F)c2)C(=O)O1 | 16 µg/mL (≈ 38 µM) | 8 µg/mL (≈ 19 µM) | 8 µg/mL (≈ 19 µM) | 8 µg/mL (≈ 19 µM) | 4 µg/mL (≈ 9.49 µM) | 4 µg/mL (≈ 9.49 µM) |  | 
17 | CC(=O)NC[C@H]1CN(c2ccc(N3CCN(C(=O)NC4CCCCCC4)CC3)c(F)c2)C(=O)O1 | 4 µg/mL (≈ 8.41 µM) | 4 µg/mL (≈ 8.41 µM) | 4 µg/mL (≈ 8.41 µM) | 4 µg/mL (≈ 8.41 µM) | 2 µg/mL (≈ 4.21 µM) | 4 µg/mL (≈ 8.41 µM) |  | 
18 | CC(=O)NC[C@H]1CN(c2ccc(N3CCN(C(=O)NCc4ccc(Cl)cc4)CC3)c(F)c2)C(=O)O1 | 4 µg/mL (≈ 7.94 µM) | 4 µg/mL (≈ 7.94 µM) | 4 µg/mL (≈ 7.94 µM) | 4 µg/mL (≈ 7.94 µM) | 2 µg/mL (≈ 3.97 µM) | 4 µg/mL (≈ 7.94 µM) |  | 
19 | CC(=O)NC[C@H]1CN(c2ccc(N3CCN(C(=O)NC4CCCC4)CC3)c(F)c2)C(=O)O1 | 8 µg/mL (≈ 17.9 µM) | 8 µg/mL (≈ 17.9 µM) | 8 µg/mL (≈ 17.9 µM) | 4 µg/mL (≈ 8.94 µM) | 4 µg/mL (≈ 8.94 µM) | 4 µg/mL (≈ 8.94 µM) |  | 
20 | CC(=O)NC[C@H]1CN(c2ccc(N3CCOCC3)c(F)c2)C(=O)O1 [LINEZOLID] |  |  |  |  |  | 2 µg/mL (≈ 5.93 µM) | 3.91 mg/kg | 
21 | CN[C@H](CC(C)C)C(=O)N[C@H]1C(=O)N[C@@H](CC(N)=O)C(=O)N[C@H]2C(=O)N[C@H]3C(=O)N[C@H](C(=O)N[C@H](C(=O)O)c4cc(O)cc(O)c4-c4cc3ccc4O)[C@H](O)c3ccc(c(Cl)c3)Oc3cc2cc(c3O[C@@H]2O[C@H](CO)[C@@H](O)[C@H](O)[C@H]2O[C@H]2C[C@](C)(N)[C@H](O)[C@H](C)O2)Oc2ccc(cc2Cl)[C@H]1O [VANCOMYCIN] |  |  |  | 2 µg/mL (≈ 1.38 µM) | > 32 µg/mL | > 32 µg/mL |  | 3.93 mg/kg

Source: ChEMBL document CHEMBL1143106, “Synthesis, SAR, and antibacterial activity of novel oxazolidinone analogues possessing urea functionality” (2008)
